This series can be described thus: Toxicity liver stage against HepG2, at 10uM. Format: cell-based. The arrangement: test concentration 10 uM, cell line HepG2-A16-CD81EGFP. The following applies: human, HepG2-A16-CD81EGFP cells; read-out: INHIBITION
A digest of the protocol: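 Uninfected HepG2-A16-CD81EGFP cells, 3 × 10^3 per well, 1536-well, plated on prespotted compound at 10 μM final, parasite-free screening media added to match infected plates; puromycin 10 μM positive, DMSO 0.5% negative; run in parallel with 48 h PbLuc assay at 37 °C, 5% CO2; viability by CellTiter-Glo luminescence, normalized to controls.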

In the case of `CCCn1nc(C)c(CNS(=O)(=O)NCc2ccccc2)c1C`, the cytotoxicity at 10 µM is -5.05%.
Turning to `O=C(Nc1cccc(N2CCOCC2)c1)N[C@H](CO)c1ccccc1`, the cytotoxicity at 10 µM is -8.1%.
In the case of `COCCN1C[C@@H]2COC[C@@H](CC(=O)NCc3cccnc3)[C@@H]2C1`, the cytotoxicity at 10 µM was 12%.
As for `CCc1nc(C2CCCN2C(=O)c2ccc3c(c2)nnn3C)no1` (stereo unspecified), the cytotoxicity at 10 µM is -4.35%.
For `CC(=O)Nc1nc2c(s1)C(C)(C)Nc1ccccc1S2`, the cytotoxicity at 10 µM was -7.08%.
Turning to `O=C(c1cccnc1)N1CCN2C[C@H](OCc3ccccc3)C[C@H]2C1`, the cytotoxicity at 10 µM is -75.2%.
Under `COCC1CC2(CCN(Cc3ccc(C)o3)CC2)CN1C(C)C` (stereo unspecified) stands -2.42%; under `Cc1cc(Cc2ccccc2F)cc(C2CCCNC2)n1` (stereo unspecified), 0.00505%; under `COc1cccc(CN2CCN(c3noc(C(C)C)n3)CC2)c1F`, 2.97%.
The result for `COC(=O)CC1CN(Cc2c(Cl)ccc3cccnc23)CCO1` (stereo unspecified) reads 8.36%; that for `Cc1cc(-c2cnn(CCNC(=O)C3CC3)c2C2CC2)on1`, 11.7%; that for `Cc1cccc(CN2C[C@H]3CCC[C@@]3(COCc3csc(C)n3)C2)n1`, 14.3%.
The result for `c1cncc(CCc2nc(C3CC3)nn2-c2ccc3c(c2)OCCO3)c1` reads -0.833%.
For the compound `Cc1ccccc1C(O)c1ccncc1` (stereo unspecified), the cytotoxicity at 10 µM was -4.84%.
The result for `O=C1Nc2ccccc2C12CCN(Cc1cccs1)CC2` reads -0.184%; that for `Cc1cc(CN(C)C(=O)CN2CC3(CCNCC3)OC2=O)n(C)n1`, 9.81%; that for `Cn1c2c(c(=O)n1C)CN(S(=O)(=O)c1cccs1)CCC2`, 8.98%.
The result for `O=C(Cc1ccc2c(c1)CCO2)N1CCCC(n2cccn2)C1` (stereo unspecified) reads 5.67%; that for `COc1cccc(Cn2cc(C3=CCN(CCO)CC3)cn2)c1`, -10.2%; that for `C1CC(CN2CCO[C@H]3[C@H](OCC4CC4)CC[C@@H]32)CCO1`, -13.3%.
The result for `Cc1cc(COc2ccc(OC3CCCCNC3=O)cc2)on1` (stereo unspecified) reads 13.4%.
As for `CC(C)N1CCC(NC(=O)NCCC(=O)NCc2ccccc2)C1` (stereo unspecified), the cytotoxicity at 10 µM is -0.986%.
Under `Cc1noc(C2CCCN(C(=O)c3cncc(Br)c3)C2)n1` (stereo unspecified) stands -1.82%; under `CCn1cc(CN2CCc3nc(N4CCOCC4)nc(O)c3CC2)cn1`, -5.59%; under `COCCn1cc(NCc2c[nH]nc2C(C)(C)C)cn1`, -2.35%.
On to `CN(C)CC1COCCN1C(=O)c1ccccc1C(=O)c1ccccc1` (stereo unspecified), for which the cytotoxicity at 10 µM stood at 1.12%.
For `Cn1ncc2c(NCC(=O)N3CCNCC3)nc(C(C)(C)C)nc21`, the cytotoxicity at 10 µM is -10.6%.
Under `Cc1ccc(NC2CCN(C(=O)c3cncnc3C)CC2)nn1` stands -3.04%; under `CC(C)N(C)Cc1cc(=O)n2c(n1)CN(S(=O)(=O)C1CC1)CCC2`, 0.819%.
For `CCCc1nnnn1CC(=O)NCc1cccc(C)c1`, the cytotoxicity at 10 µM is -3.94%.
Turning to `CCc1cnc(C)nc1N1CCN(C(N)=O)CC1`, the cytotoxicity at 10 µM was -46.3%.
With `CCc1csc(CNCC(=O)Nc2ccc(Cl)c(C)c2)n1`, the cytotoxicity at 10 µM amounted to 5.33%.
In the case of `CCc1ccc(C(NCC(N)=O)C(C)(C)C)o1` (stereo unspecified), the cytotoxicity at 10 µM is -7.21%.
Consider `COC(=O)c1sccc1CN1CCN(C(=O)c2ccc(C)o2)CC1`, for which the cytotoxicity at 10 µM worked out at 2.37%.
Turning to `CC(C)CC(=O)N1C[C@H]2CCCN(S(=O)(=O)c3ccc(Cl)s3)[C@H]2C1`, the cytotoxicity at 10 µM is -1.63%.
In the case of `CCS(=O)(=O)CCN1CCC(N(C)Cc2ncc(C)o2)C1` (stereo unspecified), the cytotoxicity at 10 µM turned out to be 1.75%.
Under `CN1CC(c2ccccc2)CC12CCN(C(=O)c1ccc(Cl)cn1)CC2` (stereo unspecified) stands 3.62%; under `CN(C)C(=O)CN1CCN(C(=O)c2cnn(-c3ccccc3Cl)c2)CC1`, -3.67%.
Under `CC1CCN(C(=O)c2cnn3c(-c4ccco4)ccnc23)CC1` stands 8.77%; under `OC(COCc1ccccc1F)CN1CCc2c(ncn2C2CC2)C1` (stereo unspecified), 2.86%; under `O=C1[C@@H]2CCN(Cc3ccoc3)C[C@@H]2OCCN1c1cccnc1`, -74.6%.
For the compound `Cc1nc(C2CCCN2C(=O)c2cnns2)no1` (stereo unspecified), the cytotoxicity at 10 µM is -3.71%.
The result for `CCC(NC(=O)c1cccc2[nH]ccc12)C(=O)N1CCOCC1` (stereo unspecified) reads -4.1%; that for `O=C(c1ccc(-n2ccnc2)cc1)N1CCN(c2cnccn2)CC1`, -5.63%.
For the compound `NC(=O)c1cccc(NC(=O)CSc2ccc3c(c2)CCC3)c1`, the cytotoxicity at 10 µM is 21.4%.
The result for `Cc1nn(C)cc1C(=O)NCc1csc(C2CC2)n1` reads -4.1%.
As to `Cn1cc(CCC(=O)NS(=O)(=O)N2CCCc3ccccc32)cn1`, the cytotoxicity at 10 µM was 14.6%.
The result for `COCCN1CCO[C@H]2CN(Cc3cccc(C)n3)C[C@H]21` reads -116%; that for `Cc1nc(CNC2CC(=O)N(CCc3cccc(Cl)c3)C2)c[nH]1` (stereo unspecified), -133%; that for `Cc1ccc(CN2CCOC3(COCCN(C(C)C)C3)C2)s1` (stereo unspecified), -0.82%.
On to `CN(CCN1CCOCC1)C(=O)CCCOCCc1ccccc1`, for which the cytotoxicity at 10 µM was -1.28%.
Turning to `Cc1noc(C)c1CC(=O)N1CCCC(n2ccnc2C)C1` (stereo unspecified), the cytotoxicity at 10 µM is -4.49%.
For `COCCC(=O)NCc1ccc(-c2ccccc2C(=O)O)nc1`, the cytotoxicity at 10 µM is 2.28%.
The result for `Cc1ncsc1CN1C[C@@H]2CC[C@H]1CN(Cc1ccccc1)C2` reads -14.1%.
The result for `N#CCCCS(=O)(=O)N1CCC(CSc2ccccc2)C1` (stereo unspecified) reads 1.7%.
Under `Cc1cc(C(=O)NCC(O)c2c(Cl)cccc2Cl)nn1C` (stereo unspecified) stands -9.38%.
As to `CN(Cc1ccc([S+](C)[O-])cc1)c1ccc(C(F)(F)F)cn1` (stereo unspecified), the cytotoxicity at 10 µM was -1.32%.
The result for `CN1CCC(c2cccc(C(=O)N(C)C)n2)CC1` reads 4.53%; that for `CCOc1cccc(CNC2CCCN(Cc3noc(C)n3)C2)c1` (stereo unspecified), -2.3%; that for `Cc1cnn(CC2CCCN2Cc2nc(C)c3ccccc3n2)c1` (stereo unspecified), -8.94%.
Under `CCOc1ccc(C(=O)Nc2c(C)nc3cccc(C)n3c2=O)cc1` stands 8.99%.
For the compound `CC(C)CCN1C[C@@H]2C[C@H](C(=O)NCc3ccccc3)[C@H](C1)O2`, the cytotoxicity at 10 µM is -2%.
Under `Cc1noc(C)c1C(=O)N1C[C@@H]2CCCO[C@@H]2[C@H](N(C)C)C1` stands 9.85%; under `Cc1nnc(C(C)N2CCCN(Cc3ccc(C#N)cc3)CC2)o1` (stereo unspecified), -11.1%; under `CCn1cc(Cl)c(C(=O)NCc2cnn(C)c2)n1`, -4.41%.
Consider `CSCc1noc(CN2CCC3(CC2)CC(=O)N(CC(C)C)C3)n1`, for which the cytotoxicity at 10 µM is -0.0813%.
`Cc1cc(-c2nn(C)c(Cl)c2CN2CCN(C)C(C(=O)O)C2)no1` (stereo unspecified): the cytotoxicity at 10 µM was -0.0938%.
Regarding `CN(C)C(=O)N1CCN(CCn2nc3ccccn3c2=O)CC1`, the cytotoxicity at 10 µM was 0.562%.
Under `O=C(Cc1csc(-c2ccsc2)n1)N1CCN(c2cnccn2)CC1` stands -7.12%; under `COc1cnc(CSc2nnc(C)s2)cc1OCC(=O)NC(C)(C)C`, 9.82%; under `Cc1ccc(CNC(=O)c2ccc(S(=O)(=O)N3C[C@H]4C[C@@H]3CN4)cc2)o1`, -7.2%.
Consider `CCc1ccc(CN(C)Cc2nc(COc3ccccc3)no2)nc1`, for which the cytotoxicity at 10 µM stood at 6.58%.
With `CCc1nc(NS(=O)(=O)c2cc(C)cc(F)c2)no1`, the cytotoxicity at 10 µM came out at 2.31%.
Under `CC[C@H]1CN2CC[C@H]1C[C@@H]2CNCc1ccc(OC)cc1` stands -1.19%; under `Cc1cc2n(n1)CC(CNCc1cnn(C)c1)CN2` (stereo unspecified), 5.25%.
Regarding `CN(C)c1cc(C(=O)N2CCCN(Cc3cscn3)CC2)ccn1`, the cytotoxicity at 10 µM was -15%.
The result for `Cc1csc(CN(CC2CCCO2)C(=O)c2cccnc2C)n1` (stereo unspecified) reads 0.459%; that for `Cc1cc(C[C@@H]2CCC[C@H]2NCc2c[nH]nc2-c2ccccc2)on1`, -14%; that for `CC(C)[C@@H]1CN(c2ncc(F)cn2)C[C@H]1NC(=O)N(C)C`, -4.03%.
For `COCC(=O)N1CCN(C(=O)c2scnc2C)CC1`, the cytotoxicity at 10 µM is -9.75%.
Consider `Cc1cc(C)n(-c2ccc3nnc(C)n3n2)n1`, for which the cytotoxicity at 10 µM was found to be 17.8%.
Under `O=C(c1cnc(C2CC2)nc1)N1CCCC(c2nccs2)C1` (stereo unspecified) stands 4.53%.
Under `O=C(c1ncc[nH]1)N1CCC(n2cc(-c3cccc(Cl)c3)nn2)CC1` stands 5.28%; under `CCOCCN1CCC(c2cncc(C)n2)CC1`, -2.58%; under `CCC(C(=O)N1CCCN(CCN(C)C)CC1)N1CCCC1=O` (stereo unspecified), 4.38%.
On to `O=C(Nc1ccccc1F)NC1(CO)CCOCC1`, for which the cytotoxicity at 10 µM was -46.4%.
With `COCCN1CCC2(CCCN(C(=O)c3cncn3C)C2)CC1`, the cytotoxicity at 10 µM was -1.4%.
The result for `CN(C)CCN(C)C(=O)c1cn(CC2CCCCC2)nn1` reads -3.61%; that for `COc1ccc(C[C@H]2CN(C(=O)c3ccn(C)n3)CC[C@H]2OC)cc1`, 5.12%; that for `Cc1nc(-c2ccco2)ccc1C(=O)N1CCCC1Cn1cccn1` (stereo unspecified), 5.61%.
For the compound `Cc1nonc1N1CCN(Cc2nc(CC3CC3)no2)CC1`, the cytotoxicity at 10 µM amounted to 9.34%.
Turning to `Cc1nnc(N(CCC#N)CCC#N)s1`, the cytotoxicity at 10 µM was -0.402%.
In the case of `CC(C)OCCCNC(=O)CN1CCC(N2CCN(C)C2=O)CC1`, the cytotoxicity at 10 µM was -6.82%.
The result for `CCNC(=O)C1(Cc2cc(-c3ccccc3)no2)CCCN(C)C1` (stereo unspecified) reads 5.31%; that for `COC[C@]1(O)CCN(Cc2c[nH]c(CC3CCCC3)n2)CC1(C)C`, 17.7%.
With `Cc1n[nH]c(C)c1NC(=O)C1CCCN(C(=O)NCC(C)C)C1` (stereo unspecified), the cytotoxicity at 10 µM was 11%.

For the origin of these results see ChEMBL document CHEMBL4513216, “Probing the Open Global Health Chemical Diversity Library for Multistage-Active Starting Points for Next-Generation Antimalarials” (ACS Infect Dis, 2020).
